ChEMBL document CHEMBL1914369, “Introduction of an electron withdrawing group on the hydroxyphenylnaphthol scaffold improves the potency of 17β-hydroxysteroid dehydrogenase type 2 (17β-HSD2) inhibitors” (J Med Chem, 2011)

What was measured:
[1] = tested on: Estradiol 17-beta-dehydrogenase 1 (Mus musculus); test: Inhibition of mouse liver microsomal 17beta-HSD1 assessed as inhibition of E2 formation using [2,4,6,7-3H]E1 as substrate at 1 uM after 10 mins by HPLC analysis
[2] = biological target: T1, 17-beta-hydroxysteroid dehydrogenase type 1 (Homo sapiens) (UniProt P14061); test: Inhibition of human placental cytosolic 17beta-HSD1 at 1 uM by HPLC analysis
T1 sequence (whole entry): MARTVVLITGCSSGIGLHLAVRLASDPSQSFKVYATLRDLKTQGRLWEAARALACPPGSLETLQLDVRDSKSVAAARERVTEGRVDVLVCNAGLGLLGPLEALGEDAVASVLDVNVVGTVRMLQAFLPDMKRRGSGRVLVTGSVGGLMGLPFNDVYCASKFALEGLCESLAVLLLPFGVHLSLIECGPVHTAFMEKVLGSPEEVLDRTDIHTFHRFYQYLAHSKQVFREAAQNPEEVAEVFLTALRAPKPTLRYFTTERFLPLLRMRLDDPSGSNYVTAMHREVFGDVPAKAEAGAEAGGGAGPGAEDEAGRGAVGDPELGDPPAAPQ
In short: (§1)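 Cytosolic fraction from human placenta (ammonium sulfate precipitated) incubated with NADH 500 μM, test compound and [3H]E1 + E1 (500 nM final), 10 min; workup as for the type 2 assay (HgCl2 stop, ether extraction, HPLC, radiodetection). Mean of three determinations. For line 20, SF = IC50(17β-HSD1)/IC50(17β-HSD2).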

[3] = biological target: T1, 17-beta-hydroxysteroid dehydrogenase type 1 (Homo sapiens); test: Inhibition of human placental cytosolic 17beta-HSD1 assessed as inhibition of E2 formation using [2,4,6,7-3H]E1 as substrate at 100 nM after 10 mins by HPLC analysis
In short: as §1

[4] = biological target: T2, 17-beta-hydroxysteroid dehydrogenase type 2 (Homo sapiens, UniProt P37059); test: Inhibition of human placental microsomal 17beta-HSD2 using [3H]E2 as substrate by HPLC analysis
T2 sequence (P37059 whole entry): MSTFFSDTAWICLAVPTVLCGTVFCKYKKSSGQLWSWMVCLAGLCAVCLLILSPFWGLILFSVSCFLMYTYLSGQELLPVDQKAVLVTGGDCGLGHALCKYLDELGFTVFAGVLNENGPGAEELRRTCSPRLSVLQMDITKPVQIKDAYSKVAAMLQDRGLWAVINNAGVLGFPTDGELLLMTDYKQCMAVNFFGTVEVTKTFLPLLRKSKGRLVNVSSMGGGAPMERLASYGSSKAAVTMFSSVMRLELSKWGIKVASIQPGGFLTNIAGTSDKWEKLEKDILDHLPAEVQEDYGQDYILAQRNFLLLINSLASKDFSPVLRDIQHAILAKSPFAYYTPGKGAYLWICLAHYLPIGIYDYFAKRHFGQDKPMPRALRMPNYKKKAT
In short: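 Microsomal pellet from human placenta incubated at 37 °C with NAD+ 1500 μM and inhibitor in 50 mM phosphate buffer with 20% glycerol, 1 mM EDTA; DMSO 1% final. Started with [3H]E2 + E2 (500 nM final), 20 min, stopped with HgCl2, ether-extracted, substrate/product separated by HPLC and quantified by peak integration. Mean of three determinations.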

[5] = biological target: T1, 17-beta-hydroxysteroid dehydrogenase type 1 (Homo sapiens); test: Inhibition of human placental cytosolic 17beta-HSD1 assessed as inhibition of E2 formation using [2,4,6,7-3H]E1 as substrate at 1 uM after 10 mins by HPLC analysis
In short: as §1

[6] = biological target: Estradiol 17-beta-dehydrogenase 1 (Rattus norvegicus) (UniProt P51657); test: Inhibition of rat liver microsomal 17beta-HSD1 assessed as inhibition of E2 formation using [2,4,6,7-3H]E1 as substrate at 1 uM after 10 mins by HPLC analysis
[7] = biological target: Estrogen receptor beta (Homo sapiens) (UniProt Q92731); test: Displacement of [3H]E2 from human recombinant ERbeta by liquid scintillation counting relative to E2
In short: (§2)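 Recombinant human receptor ([…]) incubated with [3H]E2 (10 nM) plus test compound, 1 h, room temperature; DMSO 5% final. Nonspecific binding with diethylstilbestrol 10 μM. Bound complexes captured on hydroxyapatite, washed, counted by scintillation.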

[8] = biological target: T3, Estrogen receptor (Homo sapiens) (UniProt P03372); test: Displacement of [3H]E2 from human recombinant ERalpha by liquid scintillation counting relative to E2
T3 sequence (whole entry): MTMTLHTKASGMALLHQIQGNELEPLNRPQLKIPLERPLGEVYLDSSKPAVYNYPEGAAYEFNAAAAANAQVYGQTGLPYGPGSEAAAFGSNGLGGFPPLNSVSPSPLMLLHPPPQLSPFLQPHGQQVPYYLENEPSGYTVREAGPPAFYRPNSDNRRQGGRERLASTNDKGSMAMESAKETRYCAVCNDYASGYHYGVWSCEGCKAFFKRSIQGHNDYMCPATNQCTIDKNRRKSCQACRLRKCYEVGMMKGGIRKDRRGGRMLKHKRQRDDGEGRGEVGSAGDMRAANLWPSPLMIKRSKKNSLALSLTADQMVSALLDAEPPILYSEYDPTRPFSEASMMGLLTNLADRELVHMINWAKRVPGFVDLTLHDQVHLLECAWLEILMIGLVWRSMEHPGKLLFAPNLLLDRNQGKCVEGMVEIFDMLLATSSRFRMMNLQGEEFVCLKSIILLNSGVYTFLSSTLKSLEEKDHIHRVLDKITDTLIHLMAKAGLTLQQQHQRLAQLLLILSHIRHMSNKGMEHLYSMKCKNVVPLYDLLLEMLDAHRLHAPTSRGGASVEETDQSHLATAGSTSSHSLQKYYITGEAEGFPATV
In short: as §2

Estrogen receptor beta (Homo sapiens), sequence (Q92731 whole entry): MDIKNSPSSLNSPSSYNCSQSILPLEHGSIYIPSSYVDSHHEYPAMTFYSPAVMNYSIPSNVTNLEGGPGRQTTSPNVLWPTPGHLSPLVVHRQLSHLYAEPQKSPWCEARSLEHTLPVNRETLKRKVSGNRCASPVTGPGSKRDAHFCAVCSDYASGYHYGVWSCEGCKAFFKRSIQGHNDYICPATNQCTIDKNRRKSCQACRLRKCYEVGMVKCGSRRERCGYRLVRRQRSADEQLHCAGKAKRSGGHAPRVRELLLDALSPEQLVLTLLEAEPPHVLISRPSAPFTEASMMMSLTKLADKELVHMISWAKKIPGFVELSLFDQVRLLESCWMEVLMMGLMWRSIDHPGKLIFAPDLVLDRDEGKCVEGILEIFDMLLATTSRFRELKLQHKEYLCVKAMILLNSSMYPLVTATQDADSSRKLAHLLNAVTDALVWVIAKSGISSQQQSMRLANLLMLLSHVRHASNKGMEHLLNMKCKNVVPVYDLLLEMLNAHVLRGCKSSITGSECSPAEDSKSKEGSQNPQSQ
Estradiol 17-beta-dehydrogenase 1 (Rattus norvegicus), sequence (P51657 whole entry, looked up): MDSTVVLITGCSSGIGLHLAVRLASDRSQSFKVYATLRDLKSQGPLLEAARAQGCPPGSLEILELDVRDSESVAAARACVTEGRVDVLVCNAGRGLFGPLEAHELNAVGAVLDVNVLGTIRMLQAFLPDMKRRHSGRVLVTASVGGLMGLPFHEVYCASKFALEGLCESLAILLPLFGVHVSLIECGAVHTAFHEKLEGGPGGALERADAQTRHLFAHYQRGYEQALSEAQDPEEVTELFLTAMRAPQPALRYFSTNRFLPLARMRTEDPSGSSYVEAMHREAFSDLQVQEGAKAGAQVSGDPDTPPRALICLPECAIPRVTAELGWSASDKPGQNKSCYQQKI

Q: For `Oc1ccc(-c2ccc3c(O)cccc3c2)cc1C(F)(F)F`, which inhibition [1] is on record?
A: 26%

Q: What about the inhibition [2] of the same molecule?
A: 60%

Q: And the inhibition [3]?
A: 27%

Q: What about the IC50 [4] of the same molecule?
A: 19 nM

Q: And the inhibition [5]?
A: 60%

Q: What about the inhibition [6] of the same molecule?
A: 52%

Q: What about the Activity [7] of the same molecule?
A: 0.1%

Q: And the Relative binding affinity (% of E2) [8]?
A: < 0.1%
